Results pooled from the literature.
Lines come from different studies, so protocols differ.
Target: Serine/threonine-protein kinase mTOR (MTOR, Homo sapiens, UniProt P42345)

Compound | read-out | action | method | tested at | endpoint | value
CC(C)c1ccc(NC(=O)c2cccs2)c(-c2nc3ccccc3[nH]c2=O)c1 | enzyme activity | inhibitor | – | 1 µM | activity vs control | 85%
Nc1ncnc2occ(-c3ccc(NC(=O)Nc4cc(C(F)(F)F)ccc4F)cc3)c12 | enzyme activity | inhibitor | – | 20 µM | remaining activity | 74%
CS(=O)(=O)Nc1cccc(-c2csc(NC(=O)CSc3nc4nccnc4c(=O)n3CCc3ccccc3)n2)c1 | enzyme activity | inhibitor | – | 10 µM | inhibition | 1%
CN1CC(Oc2cnc(C#N)cc2-c2ccn3nc(NC(=O)C4CC4)cc3c2)C1 | enzyme activity | inhibitor | – | 1 µM | inhibition | 1%
CNCc1ccc(-c2cc(-c3nc(-c4ccc(S(=O)(=O)C(C)C)cc4)cnc3N)on2)cc1 | enzyme activity | inhibitor | – | 0.4 µM | inhibition | 0%
C=CC(=O)Nc1cc(Nc2nccc(Nc3cc(Cl)c(F)cc3C(C)(C)O)n2)c(OC)cc1N1CC[C@@H](N(C)C)C1 | enzyme activity | inhibitor | – | 1 µM | inhibition | 6%
Cc1ccc(C(=O)NCc2ccsc2)cc1C#Cc1cn(C(C)C)c2ncnc(N)c12 | enzyme activity | inhibitor | – | 1 µM | activity vs control | 105%
CCCCN(CCCC)C(=O)CN1C[C@@H](c2cc(OC)c3c(c2)OCO3)[C@H](C(=O)O)[C@H]1CC(C)(C)CCC | cell-free assay | – | competition with immobilised ligand | 1 µM | remaining binding | 100%
CC(C)(C)c1nc(-c2cccc(NS(=O)(=O)c3c(F)cccc3F)c2F)c(-c2ccnc(N)n2)s1 | enzyme activity | inhibitor | radiometric | 1 µM | remaining activity | 99%
Cc1noc([C@H]2C[C@@H](c3ccc(C(F)(F)F)cc3)CN(C(=O)N3CCS(=O)(=O)C3)C2)n1 | cell-free assay | – | competition with immobilised ligand | 1 µM | remaining binding | 92%
COc1cc2ncnc(Nc3ccc(Oc4ccccc4)cc3C)c2cc1OC | enzyme activity | inhibitor | – | 1 µM | inhibition | 1%
COCCOc1nc(-c2ccc(Cl)nc2)nc2c1CN(C(=O)c1ncn3ccccc13)CC2 | cell-free assay | – | competition with immobilised ligand | 0.1 µM | remaining binding | 97%
CCCS(=O)(=O)Nc1ccc(F)c(C(=O)c2c[nH]c3ncc(-c4ccc(Cl)cc4)cc23)c1F | enzyme activity | inhibitor | – | 1 µM | inhibition | < 10%
Cn1cc(Cl)c2c(Oc3c(F)cc(Nc4cc(Cl)nc(N)n4)cc3F)ccnc21 | cell-free assay | – | competition with immobilised ligand | 0.1 µM | remaining binding | 85%
N[C@@H]1CCN(c2nccc(-c3cnn4ncccc34)n2)C1 | binding | – | – | 1 µM | remaining binding | 99%
O=C(CSc1nc2nccnc2c(=O)n1CCc1ccccc1)Nc1ccccc1 | enzyme activity | inhibitor | – | 10 µM | inhibition | 31%
C[C@@H](c1cccc(C#N)c1)n1cc(Cl)cc(C(N)=O)c1=N | cell-free assay | – | competition with immobilised ligand | 1 µM | remaining binding | 96%
